In ChEMBL document CHEMBL1221325, “Synthesis and ribonuclease A inhibition activity of resorcinol and phloroglucinol derivatives of catechin and epicatechin: Importance of hydroxyl groups” (Bioorg Med Chem, 2010) one finds Ratio, Activity and Kb data, which are given here for seven compounds.

Active and inactive are the calls of the source. The rule behind the calls is not given here.

Test [1] addresses Ribonuclease pancreatic (Bos taurus) (UniProt P61823). Description: Inhibition of RNase A-mediated degradation of yeast tRNA assessed as residual tRNA band by agarose gel electrophoresis relative to control.
For test [2], the species on record is Gallus gallus. The experiment in a line: Antiangiogenic activity against angiogenin-induced angiogenesis in chicken eggs at 150 uM for 10 days measured after 48 hrs by CAM assay. It is filed as functional. As to conditions: Egg. The method in brief: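 Chick embryo chorioallantoic membrane exposed through a small hole drilled in the shell on day 2. 10 µl aliquots of angiogenin, alone or mixed with compound, dried on transparent discs, which were inverted onto the CAM on day 10. Response read after 48 h as density of blood vessel formation against a control set.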

Test [3] concerns the target Ribonuclease pancreatic (Bos taurus) (UniProt P61823). The experiment in a line: Binding affinity to RNase A by fluorescence quenching.

Chain of Ribonuclease pancreatic (Bos taurus) (P61823 whole entry, looked up): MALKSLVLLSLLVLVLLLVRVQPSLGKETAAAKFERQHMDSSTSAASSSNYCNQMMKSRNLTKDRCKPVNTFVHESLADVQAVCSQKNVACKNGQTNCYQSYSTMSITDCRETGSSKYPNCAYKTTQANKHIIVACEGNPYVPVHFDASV

With `Nc1ccn([C@@H]2O[C@H](CO)[C@@H](OP(=O)(O)O)[C@H]2O)c(=O)n1`, the Ratio in test [1] amounted to 0.71. `Oc1cc(O)c([C@H]2c3c(O)cc(O)cc3O[C@H](c3ccc(O)c(O)c3)[C@@H]2O)c(O)c1`: the result in test [2] was Active. Besides, the Kb in test [3] is 6.76 ×10⁴ /M. In addition, the Ratio in test [1] amounted to 0.704. For the compound `Oc1cc(O)c2c(c1)O[C@H](c1ccc(O)c(O)c1)[C@H](O)C2`, in test [1], the Ratio is 0.295.

As for `Oc1cc(O)c([C@@H]2c3c(O)cc(O)cc3O[C@H](c3ccc(O)c(O)c3)[C@@H]2O)c(O)c1`, in test [3], the Kb is 3.14 ×10⁴ /M. In addition, in test [1], the Ratio was found to be 0.699. `Oc1ccc([C@@H]2c3c(O)cc(O)cc3O[C@H](c3ccc(O)c(O)c3)[C@H]2O)c(O)c1` came in with a Kb in test [3] of 1.37 ×10⁴ /M. Besides, the Ratio in test [1] turned out to be 0.612. In the case of `Oc1ccc([C@H]2c3c(O)cc(O)cc3O[C@H](c3ccc(O)c(O)c3)[C@@H]2O)c(O)c1`, in test [2], the result was Active. In addition, in test [3], the Kb is 2.42 ×10⁴ /M. Besides, in test [1], the Ratio was 0.659. As for `Oc1cc(O)c2c(c1)OC(c1ccc(O)c(O)c1)C(O)C2` (stereo not drawn), the Ratio in test [1] stood at 0.331.
